Reference: ChEMBL document CHEMBL2157917, “Targeting conserved water molecules: design of 4-aryl-5-cyanopyrrolo[2,3-d]pyrimidine Hsp90 inhibitors using fragment-based screening and structure-based optimization” (Bioorg Med Chem, 2012)
Where “and” joins values, the source holds several entries; their conditions need not be identical. Equal values may be shown once.

What was measured:
BT-474 = assay: Antiproliferative activity against human BT474 cells after 4 days by SRB method; type: functional; conditions: BT-474, 96 h
[1] = target: Heat shock protein HSP 90-beta (Homo sapiens, UniProt P08238); assay: Inhibition of fluorescently labeled VER51001 binding to full length human HSP90beta after 30 mins by fluorescence polarization assay
Sequence of Heat shock protein HSP 90-beta (P08238 whole entry): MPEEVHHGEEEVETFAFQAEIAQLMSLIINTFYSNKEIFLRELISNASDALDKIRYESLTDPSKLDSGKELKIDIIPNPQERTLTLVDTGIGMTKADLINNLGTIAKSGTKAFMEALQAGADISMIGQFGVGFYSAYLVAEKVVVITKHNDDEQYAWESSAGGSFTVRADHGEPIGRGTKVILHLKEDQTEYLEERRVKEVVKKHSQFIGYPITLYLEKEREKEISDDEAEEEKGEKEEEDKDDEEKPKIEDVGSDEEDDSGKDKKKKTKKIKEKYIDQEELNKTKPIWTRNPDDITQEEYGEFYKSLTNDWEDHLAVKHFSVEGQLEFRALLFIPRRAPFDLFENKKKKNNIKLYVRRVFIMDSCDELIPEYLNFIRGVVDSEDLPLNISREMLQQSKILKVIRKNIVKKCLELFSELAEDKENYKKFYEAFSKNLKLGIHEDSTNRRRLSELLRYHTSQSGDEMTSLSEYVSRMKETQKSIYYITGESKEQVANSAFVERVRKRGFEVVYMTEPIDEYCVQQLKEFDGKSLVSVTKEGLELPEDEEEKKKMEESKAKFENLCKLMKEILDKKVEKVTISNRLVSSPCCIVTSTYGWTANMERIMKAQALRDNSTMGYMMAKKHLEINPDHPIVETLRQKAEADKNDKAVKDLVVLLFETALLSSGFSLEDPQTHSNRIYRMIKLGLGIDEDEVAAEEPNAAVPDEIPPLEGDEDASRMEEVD

MDA-MB-468 = assay: Antiproliferative activity against human MDA-MB-468 cells after 4 days by SRB method; type: functional; conditions: MDA-MB-468, 96 h
HCT-116 = assay: Antiproliferative activity against human HCT116 cells after 4 days by SRB method; type: functional; conditions: HCT-116, 96 h
UGT [2] = assay: Intrinsic clearance in human liver microsomes assessed as UGT-mediated glucuronidation extraction ratio after 30 mins by LC-MS/MS analysis; type: ADME, Microsome; conditions: read-out: ERH
[3] = Tmax in Balb-C mouse kidney at 5 mg/kg, po; type: ADME, organism-based; design: dose 5 mg/kg, route oral
[4] = Cmax in Balb-C mouse kidney at 5 mg/kg, po; type: ADME, organism-based; design: dose 5 mg/kg, route oral
[5] = AUC (0 to 2 hrs ) in Balb-C mouse plasma at 5 mg/kg, po; type: ADME, organism-based; design: time < 2 hr, dose 5 mg/kg, route oral
[6] = target: T1, Voltage-gated inwardly rectifying potassium channel KCNH2 (Homo sapiens, UniProt Q12809); assay: Inhibition of human ERG expressed in HEK293 cells by voltage-clamp method; type: cell-based
T1 sequence (Q12809 whole entry): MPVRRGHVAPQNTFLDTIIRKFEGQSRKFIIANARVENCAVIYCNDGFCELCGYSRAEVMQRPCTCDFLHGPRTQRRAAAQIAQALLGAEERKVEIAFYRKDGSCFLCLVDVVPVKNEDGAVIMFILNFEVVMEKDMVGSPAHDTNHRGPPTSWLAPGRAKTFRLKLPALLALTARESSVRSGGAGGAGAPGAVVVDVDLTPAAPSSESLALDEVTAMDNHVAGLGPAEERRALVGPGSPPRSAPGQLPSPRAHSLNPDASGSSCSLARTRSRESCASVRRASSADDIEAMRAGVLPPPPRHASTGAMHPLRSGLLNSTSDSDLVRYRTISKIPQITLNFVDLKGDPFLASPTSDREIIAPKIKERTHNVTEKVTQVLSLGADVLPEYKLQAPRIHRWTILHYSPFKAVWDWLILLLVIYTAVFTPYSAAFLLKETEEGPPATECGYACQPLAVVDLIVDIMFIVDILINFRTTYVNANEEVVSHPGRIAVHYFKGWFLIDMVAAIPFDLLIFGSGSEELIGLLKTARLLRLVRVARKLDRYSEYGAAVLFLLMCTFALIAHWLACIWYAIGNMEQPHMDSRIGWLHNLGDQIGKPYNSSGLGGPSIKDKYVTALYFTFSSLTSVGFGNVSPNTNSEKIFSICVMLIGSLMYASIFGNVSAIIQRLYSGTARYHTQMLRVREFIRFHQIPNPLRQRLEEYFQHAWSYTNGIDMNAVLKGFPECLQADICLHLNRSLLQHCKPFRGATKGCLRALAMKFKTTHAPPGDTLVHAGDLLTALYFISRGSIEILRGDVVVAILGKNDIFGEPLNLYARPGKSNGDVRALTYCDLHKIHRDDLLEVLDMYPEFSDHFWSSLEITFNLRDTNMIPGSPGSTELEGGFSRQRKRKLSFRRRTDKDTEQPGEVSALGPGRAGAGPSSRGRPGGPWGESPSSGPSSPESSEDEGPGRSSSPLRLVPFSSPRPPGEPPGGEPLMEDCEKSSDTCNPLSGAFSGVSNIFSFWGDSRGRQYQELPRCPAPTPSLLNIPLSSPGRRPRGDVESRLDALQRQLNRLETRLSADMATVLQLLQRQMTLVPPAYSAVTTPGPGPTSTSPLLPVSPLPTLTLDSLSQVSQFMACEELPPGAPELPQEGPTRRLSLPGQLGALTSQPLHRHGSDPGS

UGT [7] = assay: Intrinsic clearance in human liver microsomes assessed as UGT-mediated glucuronidation after 30 mins by LC-MS/MS analysis; type: ADME, Microsome; conditions: read-out: CLH
[8] = AUC (0 to 2 hrs ) in Balb-C mouse kidney at 5 mg/kg, po; type: ADME, organism-based; design: time < 2 hr, dose 5 mg/kg, route oral
[9] = target: T1, Voltage-gated inwardly rectifying potassium channel KCNH2; assay: Displacement of [3H]-dofetilide from human ERG
[10] = Tmax in Balb-C mouse plasma at 5 mg/kg, po; type: ADME, organism-based; design: dose 5 mg/kg, route oral
[11] = Ratio of drug level in kidney to plasma of Balb-C mouse at 5 mg/kg, po; type: ADME, organism-based; design: dose 5 mg/kg, route oral
[12] = Cmax in Balb-C mouse plasma at 5 mg/kg, po; type: ADME, organism-based; design: dose 5 mg/kg, route oral
[13] = Binding affinity to hexa His-tagged HSP90 (9-236 aminoacids) by SPR assay
Outline: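 NTA chip charged with 0.5 mM Ni2+, then 100 nM His-tagged HSP90 captured to about 1500 RU. Running buffer 10 mM HEPES pH 7.4, 150 mM NaCl, EDTA, 0.05% Tween-20, 1% DMSO. Surface was reloaded for each concentration. Double-referenced sensorgrams were fitted globally to a single-step kinetic model.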

[14] = Binding affinity to HSP90 after 30 mins by ITC assay
Outline: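 Isothermal titration calorimetry at 25 °C with stirring at 1000 rpm. Ligands came from a 20 mM DMSO stock and were run in dialysis buffer with 1% DMSO. Ligand 10 µM in the cell, protein 100–200 µM in the syringe, 8–16 injections at 300 s spacing. One-site fit.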

GI50 (BT-474) [µM]	Ki [1] [µM]	GI50 (MDA-MB-468) [µM]	GI50 (HCT-116) [µM]	Kd [13] [µM]	Structure (SMILES)	further results
0.031	< 0.001	0.035	0.028		COc1cc(Cl)c(-c2nc(SCC(=O)N3CCC3)nc3[nH]cc(C#N)c23)cc1OC	
0.056	< 0.001	0.033	0.042		CNC(=O)CSc1nc(-c2cc(OC)c(OC)cc2Cl)c2c(C#N)c[nH]c2n1	
0.02	< 0.001	0.023	0.131		COc1cc(Cl)c(-c2nc(SCC(=O)N(C)C)nc3[nH]cc(C#N)c23)cc1O	hepatic extraction ratio at 0.5 h (UGT [2]): 0.8; Tmax [3]: 30 min; Cmax [4]: 31 ng/mL and 72 nM; AUC(0-t) at 2 h [5]: 0.016 µg·h/mL; IC50 [6]: > 30 µM; microsomal CLint (UGT [7]): 73 µL/min/mg; AUC(0-t) at 2 h [8]: 0.041 µg·h/mL; IC50 [9]: > 30 µM; Tmax [10]: 15 min; Kp [11]: 2.6; Cmax [12]: 25 nM and 11 ng/mL
0.078	0.008				CCN(CC)CCOc1cc(-c2nc(SCC(=O)NC)nc3[nH]cc(C#N)c23)c(Cl)cc1Cl	IC50 [6]: 17.8 µM; IC50 [9]: 3.14 µM
0.069	< 0.001	0.062	0.06		COc1cc(Cl)c(-c2nc(SCC(=O)NC3CC3)nc3[nH]cc(C#N)c23)cc1OC	
0.102	< 0.001	0.236	1.16		COc1cc(Cl)c(-c2nc(SCC(=O)NC3CC3)nc3[nH]cc(C#N)c23)cc1O	
0.025	< 0.001	0.023	0.02		CCOc1cc(-c2nc(SCC(=O)NC3CC3)nc3[nH]cc(C#N)c23)c(Cl)cc1OC	
0.161	0.003	0.178	0.238		COc1cc(Cl)c(-c2nc(SCC(=O)NC(C)C)nc3[nH]cc(C#N)c23)cc1O	
0.141	0.002	0.059	0.042		CCNC(=O)CSc1nc(-c2cc(OC)c(OC)cc2Cl)c2c(C#N)c[nH]c2n1	
0.044	< 0.001	0.064	0.04		CCNC(=O)CSc1nc(-c2cc(OCC)c(OC)cc2Cl)c2c(C#N)c[nH]c2n1	
0.128	< 0.001	0.152	0.117		COc1cc(Cl)c(-c2nc(SCC(=O)NC(C)(C)C)nc3[nH]cc(C#N)c23)cc1O	
0.121	< 0.001	0.084	0.05		COc1cc(Cl)c(-c2nc(SCC(=O)NC(C)(C)C)nc3[nH]cc(C#N)c23)cc1OC	
0.084	< 0.001	0.077	0.065		CCOc1cc(-c2nc(SCC(=O)NC(C)C)nc3[nH]cc(C#N)c23)c(Cl)cc1OC	
0.081	< 0.001	0.102	0.081		COc1cc(Cl)c(-c2nc(SCC(=O)NC(C)C)nc3[nH]cc(C#N)c23)cc1OC	
0.136	0.005	0.178	0.098		COc1cc(Cl)c(-c2nc(SCC(=O)NCCF)nc3[nH]cc(C#N)c23)cc1OC	
0.085	0.002	0.183	0.728		COc1cc(Cl)c(-c2nc(SCC(=O)NCCF)nc3[nH]cc(C#N)c23)cc1O	
0.045	< 0.001	0.124	0.153		COc1cc(Cl)c(-c2nc(SCC(=O)NCC(F)(F)F)nc3[nH]cc(C#N)c23)cc1OC	
0.021	< 0.001	0.028	0.172		COc1cc(Cl)c(-c2nc(SCC(=O)N3CCC3)nc3[nH]cc(C#N)c23)cc1O	
0.031	0.003				COc1cc(Cl)c(-c2nc(SC)nc3[nH]cc(C#N)c23)cc1OCCN1CC[C@H](F)C1	
0.047	0.012				COc1cc(Cl)c(-c2nc(SC)nc3[nH]cc(C#N)c23)cc1OCCN1CCC(F)(F)C1	
0.072	< 0.001				CCN(CC)CCSc1nc(-c2cc(OC)c(Cl)cc2Cl)c2c(C#N)c[nH]c2n1	
0.026	0.007				CCN(CC)CCSc1nc(-c2cc(OC)c(OC)cc2Cl)c2c(C#N)c[nH]c2n1	

More lines, now with the values behind:

Structure (SMILES)	GI50 (BT-474) [µM]	Ki [1] [µM]	GI50 (MDA-MB-468) [µM]	GI50 (HCT-116) [µM]	Kd [13] [µM]	further results
CCN(CC)CCOc1nc(-c2cc(OC)c(Cl)cc2Cl)c2c(C#N)c[nH]c2n1	2.01	0.062				
CCN(CC)CCSc1nc(-c2cc(OC)c(C#N)cc2Cl)c2c(C#N)c[nH]c2n1	0.08	< 0.001				
COc1cc(Cl)c(-c2nc(SC(C)C)nc3[nH]cc(C#N)c23)cc1OCCN1CCC(F)(F)C1	0.388	0.172				
CSc1nc(-c2ccc(C#N)cc2)c2cc[nH]c2n1		> 200			> 100	
CSc1nc(-c2ccc(C)cc2C)c2c(C#N)c[nH]c2n1		0.195				Kd [14]: 0.156 µM
CSc1nc(-c2ccc(F)cc2C)c2c(C#N)c[nH]c2n1		0.358			0.43	Kd [14]: 0.251 µM
CSc1nc(-c2ccc(C#N)cc2)c2c(C#N)c[nH]c2n1		0.204			1.22	
CSc1nc(-c2ccc(C)cc2C)c2c(C#N)n[nH]c2n1		5.23			38	
CSc1nc(-c2ccc(C)cc2C)c2c(Br)c[nH]c2n1		> 200			> 20	
CSc1nc(-c2ccc(C)cc2C)c2c(C)c[nH]c2n1		> 200			19.3	
CSc1nc(-c2ccc(C)cc2C)c2c(C(F)(F)F)c[nH]c2n1		2.64			55	
CSc1nc(-c2ccc(C)cc2C)c2c(C3CC3)c[nH]c2n1		> 50			> 100	
CSc1nc(-c2ccc(F)cc2C)c2c(C(N)=O)c[nH]c2n1		> 200			> 100	
Cc1ccc(-c2ncnc3[nH]cc(C#N)c23)c(C)c1		2.83			1.88	Kd [14]: 1.62 µM
COc1nc(-c2ccc(F)cc2C)c2c(C#N)c[nH]c2n1		0.628			2.81	Kd [14]: 0.725 µM
CNc1nc(-c2ccc(F)cc2C)c2c(C#N)c[nH]c2n1		4.07			4.26	Kd [14]: 3.69 µM
CCc1nc(-c2ccc(F)cc2C)c2c(C#N)c[nH]c2n1		1.72			2.22	Kd [14]: 1.83 µM
CSc1nc(-c2cc(OCCN3CCCC3)c(Cl)cc2Cl)c2c(C#N)c[nH]c2n1	0.048	0.004				
CCN(CC)CCOc1cc(-c2nc(SC)nc3[nH]cc(C#N)c23)c(Cl)cc1Cl	0.031	0.002				
CSc1nc(-c2ccc(F)cc2C)c2nc[nH]c2n1		12.8			2.3	Kd [14]: 2.73 µM
CSc1nc(-c2ccc(C#N)cc2)c2nc[nH]c2n1		24.5			> 20	
CSc1nc(-c2ccc(C)cc2C)c2cc[nH]c2n1		> 200			> 100	
CSc1nc(-c2ccc(F)cc2C)c2cc[nH]c2n1		> 200			> 100	
CSc1nc(-c2ccc(Cl)cc2C)c2nc[nH]c2n1		0.661			> 20	
